ChEMBL document CHEMBL1128402, “Irreversible inhibitors of nicotinic acetylcholine receptors: isolation and structural characterization of the biologically active solvolysis products of bipinnatin-A and bipinnatin-C” (J Med Chem, 1995)

Tests used:
[1] = Rate constant of solvolysis for the compound was determined; type: ADME
Outline: (§1)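 Toxin at 100 μM (diluted from 10 mM DMSO stock) in 25 mM sodium phosphate, pH 7.4, 1% DMSO, at 22–24 °C for various times. Fit by nonlinear regression to a single-exponential decay; mean ± SEM of 3–9 independent experiments.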

[2] = Half-life was determined; type: ADME; outline: as §1
[3] = Half-life of the bipinnatin-A(A4) was determined; type: ADME
BC3H-1 [4] = assay: Irreversible inhibition rate of [1251]alpha-bungarotoxin binding to Nicotinic acetylcholine receptor (neuronal and muscle) by bipinnatin-A(A4) on intact BC3H-1 cell lines; type: cell-based
Outline: (§2)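 Toxin diluted to 100 µM in assay buffer with 1% DMSO was added straight onto BC3H-1 cells. At set times it was removed and remaining receptors were measured with saturating [125I]-α-bungarotoxin. The log of specific binding relative to time zero was plotted against time. Rates came from nonlinear regression, double-exponential where applicable, from at least two independent experiments.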

BC3H-1 [5] = assay: Irreversible inhibition of [1251]alpha-bungarotoxin binding to Nicotinic acetylcholine receptor (neuronal and muscle) by bipinnatin-A(A4) on intact BC3H-1 cell lines; type: cell-based; conditions: dose or concentration not given here
Outline: (§3)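 Each toxin was preincubated 0–8 h in pH 7.4 phosphate buffer, then its HPLC-isolated peak was dissolved in Hepes/KCl assay buffer pH 7.4 with 1% DMSO. BC3H-1 cells were equilibrated 20 min at 22–24 °C, given the toxin for 1 h, washed, then given saturating [125I]-α-bungarotoxin (15–20 nM) for 1 h. Bound label was gamma-counted, nonspecific binding defined with 100 nM α-bungarotoxin, run in triplicate.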

[6] = Apparent first-order rate of solvolysis for the bipinnatin-A(A4) was determined; type: ADME
BC3H-1 [7] = assay: Irreversible inhibition of [1251]alpha-bungarotoxin binding to Nicotinic acetylcholine receptor (neuronal and muscle) by bipinnatin-A on intact BC3H-1 cell lines; type: cell-based; conditions: dose or concentration not given here; outline: as §3
BC3H-1 [8] = assay: Irreversible inhibition rate of [1251]alpha-bungarotoxin binding to Nicotinic acetylcholine receptor (neuronal and muscle) by bipinnatin-A on intact BC3H-1 cell lines; type: cell-based; outline: as §2
[9] = Rate of acetate production by the compound was determined; type: ADME
Outline: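 Toxin at 100 μM in 25 mM sodium phosphate, pH 7.4, 1% DMSO, at 22–24 °C for up to 8 h. Acetic acid was then measured with a coupled enzyme assay (NAD to NADH, A340 every 5 s for 5 min, initial rate by linear regression, calibrated with 25–200 μM acetate standards). Percent of maximum fit to a single-exponential growth function; mean ± SEM of 3–9 experiments.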

[10] = Amount of acetic acid produced by the compound; type: ADME
[11] = Amount acetic acid produced by the compound; type: ADME

Structure (SMILES)	Ksolv [1]	T1/2 [2]	half-life [2]	half-life [3]	inhibition (BC3H-1 [4])	inhibition (BC3H-1 [5])	Activity [6]	inhibition (BC3H-1 [7])	inhibition (BC3H-1 [8])	Activity [9]	Activity [10]	Acid hydrolysis [11]
C=C(C(=O)OC)[C@H]1CC(OC(C)=O)[C@@]23O[C@@H]2C(C[C@]2(C)O[C@H]2C2=CC(C)=C(O2)C1OC(C)=O)OC3=O (some centres not stated)	0.638 h⁻¹	1.04 h	1.08 h	1.74 h	0.033 min⁻¹	57.5%	0.399 h⁻¹	41.5%	0.29 min⁻¹	0.67 h⁻¹	–	–
C=C(C)[C@@H]1CC2=C(C=O)C=C(O2)[C@@H]2O[C@@]2(C)C[C@H]2OC(=O)[C@@]3(O[C@H]23)[C@@H](OC(C)=O)C1 [LOPHOTOXIN]	0.017 h⁻¹	–	40 h	–	–	–	–	–	–	–	0.17 M⁻¹	–
CC(=O)OC1C2=C(C)C=C(O2)[C@@H]2O[C@@]2(C)CC2OC(=O)[C@@]3(O[C@H]23)C(OC(C)=O)C[C@@H]1C1(C)CO1 (some centres not stated)	0.596 h⁻¹	1.24 h	1.17 h	–	–	–	–	–	–	0.589 h⁻¹	–	–
C=C(C=O)[C@H]1CC(OC(C)=O)[C@@]23O[C@@H]2C(C[C@]2(C)O[C@H]2C2=CC(C)=C(O2)C1OC(C)=O)OC3=O (some centres not stated)	0.719 h⁻¹	0.97 h	0.97 h	–	–	–	–	–	–	0.735 h⁻¹	–	–
CC(=O)OCC[N+](C)(C)C [ACETYLCHOLINE]	–	–	–	–	–	–	–	–	–	–	–	0.22 mol/mol
